Measured values from different studies.
Lines come from different studies, so protocols differ.
rep papain-like protease: Replicase polyprotein 1ab, papain-like protease (rep, Porcine epidemic diarrhea virus, UniProt P0C6Y4)
SLC6A4: Sodium-dependent serotonin transporter (SLC6A4, Homo sapiens, UniProt P31645)
rep main protease: Replicase polyprotein 1ab, main protease (rep, Porcine epidemic diarrhea virus, UniProt P0C6Y4)

The inhibition of `Cn1c(C(=O)NCc2cc(O)c(O)c(Br)c2)cc2ccccc21` is reported as 86.3% (rep papain-like protease; enzyme activity; inhibitor; FRET; 10 µM).
With `C#Cc1cc(-c2cc(Nc3nc(N[C@@H](C)c4ccc(F)cn4)ncc3Cl)n[nH]2)ccc1C=O` the inhibition was 22.5% (Serine/threonine-protein kinase Nek2 (NEK2, Homo sapiens, UniProt P51955); enzyme activity; inhibitor; 0.2 µM).
`CNC(=O)[C@@]12C[C@@H]1[C@@H](n1cnc3c(Nc4ccccc4)nc(C#Cc4ccc(Cl)s4)nc31)[C@H](O)[C@@H]2O` gave an inhibition of 11% (SLC6A4; ligand displacement; radioligand; 10 µM).
The inhibition of `O=C(NCc1cc(O)c(O)c(Br)c1)c1ccccc1` is reported as 74.8% (rep main protease; enzyme activity; inhibitor; FRET; 10 µM).
`CCN1/C(=C/C(C)=O)Sc2ccc(F)cc21` has an inhibition of 4.51% (Type-2 angiotensin II receptor (AGTR2, Homo sapiens, UniProt P50052); ligand displacement; radioligand; 10 µM).
`COc1ccc(CNC(=O)c2ccc(Br)cc2)cc1OC` gave an inhibition of 66.1% (rep papain-like protease; enzyme activity; inhibitor; FRET; 10 µM).
`NC/C(=C\F)COc1cccc(Cn2c(=S)[nH]c(=O)c3[nH]cnc32)c1` has an inhibition of < 50% (SLC6A4; ligand displacement; radioligand; 10 µM).
With `Cc1cc(O)c(-c2ccc([C@@H](C)CN(C)C)cc2)c2c1[nH]c(=O)c1sccc12` the inhibition was 14.8% (STE20-related kinase adapter protein alpha (STRADA, Homo sapiens, UniProt Q7RTN6); enzyme activity; inhibitor; 0.1 µM).
With `CCOC(=O)[C@@]12C[C@@H]1[C@@H](n1cnc3c(NCCCCc4ccccc4)nc(C#Cc4ccc(Cl)s4)nc31)[C@H](O)[C@@H]2O` the inhibition was 16% (SLC6A4; ligand displacement; radioligand; 10 µM).
`COc1ccc(C(=O)NCc2cc(Br)c(OC)c(OC)c2)cc1` has an inhibition of 83.7% (rep main protease; enzyme activity; inhibitor; FRET; 10 µM).
The inhibition of `OC[C@@]12C[C@@H]1[C@@H](n1cnc3c(NC(C4CCC4)C4CCC4)nc(C#Cc4ccc(Cl)s4)nc31)[C@H](O)[C@@H]2O` is reported as 15% (SLC6A4; ligand displacement; radioligand; 10 µM).
`Cc1cc(F)cc2c(CCC(=O)N[C@@H]3C(=O)NC[C@H]3O)c(-c3ccc(F)cc3)[nH]c12` has an inhibition of 11% (D(1A) dopamine receptor (DRD1, Homo sapiens, UniProt P21728); cell-free assay; 10 µM).
`CCOC(=O)[C@@]12C[C@@H]1[C@@H](n1cnc3c(NCCCCc4ccccc4)nc(I)nc31)[C@H](O)[C@@H]2O` gave an inhibition of 20% (SLC6A4; ligand displacement; radioligand; 10 µM).
`O=C1C=C(Nc2ccc(OCc3cn(Cc4ccccc4)nn3)cc2)C(=O)c2ccccc21` has an inhibition of 0% (BDNF/NT-3 growth factors receptor (NTRK2, Homo sapiens, UniProt Q16620); enzyme activity; inhibitor; radiometric; 10 µM).
`CSc1ccccc1C(=O)NCc1cc(O)c(O)c(Br)c1` has an inhibition of 13.9% (rep main protease; enzyme activity; inhibitor; FRET; 10 µM).
`CCOC(=O)[C@@]12C[C@@H]1[C@@H](n1cnc3c(Nc4ccccc4)nc(I)nc31)[C@H](O)[C@@H]2O` has an inhibition of -12% (SLC6A4; ligand displacement; radioligand; 10 µM).
`O=C(NCc1cc(O)c(O)c(Br)c1)c1cccc(CCl)c1` gave an inhibition of 103% (rep papain-like protease; enzyme activity; inhibitor; FRET; 10 µM).
With `CCOC(=O)[C@@]12C[C@@H]1[C@@H](n1cnc3c(NCc4cccc(Cl)c4)nc(I)nc31)[C@H](O)[C@@H]2O` the inhibition was -5% (SLC6A4; ligand displacement; radioligand; 10 µM).
